≈ marks a conversion by molar mass, not a printed value.
Legend:
Aspergillus fumigatus = test: Antimycotic activity against Aspergillus fumigatus was evaluated as compound minimum inhibitory concentration at which no macroscopic signs of fungal growth were detected.; assay type: functional
Mycobacterium = test: Antibacterial activity was evaluated against MAC (Mycobacterium Avium Complex ); assay type: functional
In short: (§1)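 Mycobacterial suspension (turbidity of 1 McFarland standard, 10⁸ CFU/mL) added to Middlebrook 7H9 with 0.5% glycerol, 10% OADC and serial compound dilutions. Incubated at 37 °C, 1 day for M. smegmatis and M. fortuitum, 9 days for MAC. Viable mycobacteria counted by MTT. MIC given as mean of at least three separate experiments.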

[1] = system: Mycobacterium tuberculosis; test: Antibacterial activity was evaluated against Mycobacterium tuberculosis (clinical isolate 1104); assay type: functional
In short: (§2)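 Broth microdilution in Middlebrook 7H9 with 0.5% glycerol and 10% OADC, containing serial concentrations of compound (diluted in medium from a DMSO solution). Plates were incubated 9 days at 37 °C, and viable bacteria were read by MTT. MIC is the mean of at least three separate experiments.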

HeLa = test: Antitumor activity was evaluated against human cervix carcinoma cell line HeLa.; assay type: functional, cell-based
In short: (§3)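 Solid-tumour and KB lines: exponentially growing cells seeded at 5×10⁴ cells/mL, allowed to adhere 16 h, then serial drug dilutions added. Viability by MTT after 4 days. Growth expressed as % of untreated controls, 50% inhibitory concentration by linear regression. Untreated cells undergo at least three rounds of multiplication.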

Streptococcus = test: Antibacterial activity was evaluated against streptococcus.; assay type: functional
In short: (§4)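 Recent clinical isolates grown in nutrient broth, pH 7.2, inoculum 10³ bacterial cells/tube, with serial compound dilutions. […] Mean of at least three separate experiments.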

Candida parapsilosis [2] = test: Antimycotic activity against Candida parapsilosis was evaluated. MIC was defined as compound concentration at which no macroscopic signs of fungal growth were detected.; assay type: functional; settings: Lodderomyces parapsilosis
In short: (§5)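 Yeast inocula from 30 h Sabouraud dextrose broth cultures at 37 °C, diluted to 5×10³ cells/mL. Dermatophyte inocula from 5-day cultures, homogenized and diluted to 0.05 OD₅₉₀/mL. Inocula added to medium with serial dilutions, incubated at 37 °C, read visually at 2 days (yeast) or 3 days (dermatophytes). Mean of at least three experiments.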

Candida tropicalis = test: Antimycotic activity against Candida paratropicalis was evaluated. MIC was defined as compound concentration at which no macroscopic signs of fungal growth were detected.; assay type: functional; in short: as §5
Cryptococcus neoformans = test: Antimycotic activity against Cryptococcus neoformans was evaluated. MIC was defined as compound concentration at which no macroscopic signs of fungal growth were detected.; assay type: functional; in short: as §5
Salmonella = test: Antibacterial activity was evaluated against salmonella.; assay type: functional; in short: as §4
Candida albicans = test: Antimycotic activity against Candida albicans was evaluated as minimum inhibitory concentration of compound at which no macroscopic signs of fungal growth were detected; assay type: functional; in short: as §5
HT-29 = test: Antitumor activity was evaluated against human colon adenocarcinoma cell line HT-29.; assay type: functional, cell-based; in short: as §3
[3] = system: Mycolicibacterium fortuitum; test: Antibacterial activity was evaluated against Mycobacterium fortuitum.; assay type: functional; in short: as §1
CHO-K1 = test: Antitumor activity was evaluated against Chinese hamster ovary carcinoma cell line CHO-K1.; assay type: functional, cell-based; settings: Cricetulus griseus; in short: as §3
Staphylococcus = test: Antibacterial activity was evaluated against staphylococcus; assay type: functional; in short: as §4
CCRF-SB = test: Antitumor activity was evaluated against leukemia cell line CCRF-SB(human acute B lymphoblastic leukemia).; assay type: functional, cell-based
In short: (§6)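 Exponentially growing leukemia/lymphoma cells resuspended at 1×10⁵ cells/mL in RPMI with serial drug dilutions. Viability by MTT after 4 days at 37 °C. Concentration giving 50% growth inhibition versus untreated controls found by linear regression. Mean of at least three experiments.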

5637 = test: Antitumor activity was evaluated against human bladder carcinoma cell line 5637.; assay type: functional, cell-based; in short: as §3
L1210 = test: Antitumor activity was evaluated against leukemia cell line L1210 (mouse leukemia).; assay type: functional, cell-based; in short: as §6
[4] = system: Mycobacterium tuberculosis; test: Antibacterial activity was evaluated against Mycobacterium tuberculosis (ATCC); assay type: functional; in short: as §2
IMR-32 = test: Antitumor activity was evaluated against human neuroblastoma cell line IMR-32.; assay type: functional, cell-based; in short: as §3
MOLT-4 = test: Antitumor activity was evaluated against leukemia cell line MOLT-4(human acute T lymphoblastic leukemia); assay type: functional, cell-based; in short: as §6
Shigella = test: Antibacterial activity was evaluated against shigella.; assay type: functional; in short: as §4
WIL2-NS = test: Antitumor activity was evaluated against lymphoma cell line Wil2-NS (human splenic B lymphoblastoid cells).; assay type: functional, cell-based; in short: as §6
ACHN = test: Antitumor activity was evaluated against human renal adenocarcinoma cell line ACHN.; assay type: functional, cell-based; in short: as §3
CCRF-CEM = test: Antitumor activity was evaluated against leukemia cell line CCRF-CEM(human acute T lymphoblastic leukemia).; assay type: functional, cell-based
In short: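 Exponentially growing leukemia/lymphoma cells resuspended at 1×10⁵ cells/mL in RPMI with serial drug dilutions. Viability by MTT after 4 days at 37 °C. Mean of at least three experiments.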

Trichophyton benhamiae = test: Antimycotic activity against Trichophyton mentagrophytes was evaluated. MIC was defined as compound concentration at which no macroscopic signs of fungal growth were detected.; assay type: functional, Arthroderma benhamiae; in short: as §5
MT4 = test: Antitumor activity was evaluated against leukemia cell line MT-4(human CD4+ T cells expressing the TAT gene of HTLV-1).; assay type: functional, cell-based; in short: as §6
[5] = system: Mycolicibacterium smegmatis; test: Antibacterial activity was evaluated against Mycobacterium smegmatis; assay type: functional; in short: as §1
Homo sapiens [6] = organism: Homo sapiens; test: In vitro Antiproliferative activity against peripheral blood lymphocytes (PBL) after stimulating PBL with PHA and then resuspending in IL-2-containing medium in the presence of compound.; assay type: functional
In short: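 PBL from HIV-negative donors, isolated on Ficoll-Hypaque and rested overnight. Stimulated with PHA 2.5 μg/mL for 24 h, diluted to 1×10⁵ cells/mL in medium with PHA, IL-2 50 U/mL and compound. Viable cells counted after 6 days. Mean ±SD of three experiments.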

Homo sapiens [7] = organism: Homo sapiens; test: In vitro Antiproliferative activity against peripheral blood lymphocytes (PBL) by treating PBL with compound for 3 days, then stimulating with PHA and then resuspending in compound free medium.; assay type: functional; settings: 72 h
In short: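 Resting donor PBL held at 1×10⁶ cells/mL and treated with compound for up to 3 days, then washed. Stimulated with PHA for 24 h, diluted to 1×10⁵ cells/mL in drug-free medium with PHA and IL-2. Viability read after 6 days at 37 °C. Mean ±SD of three experiments.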

Lymphoblastoid cell = test: Cytotoxicity was evaluated against lymphoblastoid cell line.; assay type: functional; settings: Homo sapiens
Candida parapsilosis [8] = test: Antimycotic activity against Candida parapsilosis was evaluated as compound concentration at which no macroscopic signs of fungal growth were detected; assay type: functional; settings: Lodderomyces parapsilosis; in short: as §5

Row | Compound | MIC (Aspergillus fumigatus) [µM] | MIC (Mycobacterium) [µM] | MIC [1] [µM] | IC50 (HeLa) [µM] | MIC (Streptococcus) [µM] | MIC (Candida tropicalis) [µM] | MIC (Cryptococcus neoformans) [µM] | MIC (Salmonella) [µM] | MIC (Candida albicans) [µM] | IC50 (HT-29) [µM] | MIC [3] [µM] | IC50 (CHO-K1) [µM] | MIC (Staphylococcus) [µM] | IC50 (CCRF-SB) [µM] | IC50 5637 [µM] | IC50 (L1210) [µM] | MIC [4] [µM] | IC50 (IMR-32) [µM] | IC50 (MOLT-4) [µM] | MIC (Shigella) [µM] | other results
1 | O=Nc1c2ccccc2n2nnc3ccccc3c12 | 19 (≈ 4.72 µg/mL) | 1.2 (≈ 0.298 µg/mL) | 7.4 (≈ 1.84 µg/mL) | 10 | 0.8 (≈ 0.199 µg/mL) | 19 (≈ 4.72 µg/mL) | 3.1 (≈ 0.77 µg/mL) | 25 (≈ 6.21 µg/mL) | 19 (≈ 4.72 µg/mL) | 50 | > 5 | 45 | 0.8 (≈ 0.199 µg/mL) | 7.4 | 4.2 | 12 | 4.6 (≈ 1.14 µg/mL) | 3.3 | 2.3 | 25 (≈ 6.21 µg/mL) | MIC (Candida parapsilosis [2]): 19 µM (≈ 4.72 µg/mL); IC50 (WIL2-NS): 4.4 µM; IC50 (ACHN): 12 µM; IC50 (CCRF-CEM): 7 µM; MIC (Trichophyton benhamiae): 9.4 µM (≈ 2.33 µg/mL); IC50 (MT4): 1.4 µM; MIC [5]: 2.5 µM (≈ 0.621 µg/mL)
2 | Cc1ccc2nnn3c4ccccc4c(N=O)c3c2c1 | > 200 | 5 (≈ 1.31 µg/mL) | 9.2 (≈ 2.41 µg/mL) | 9.5 | 0.8 (≈ 0.21 µg/mL) | > 200 | > 200 | > 200 | > 200 | 3.1 | > 5 | 6.5 | 0.4 (≈ 0.105 µg/mL) | 0.7 | 1.9 | 1.7 | 9.3 (≈ 2.44 µg/mL) | 2.8 | 0.5 | > 200 | CC50 (Homo sapiens [6]): 0.5 µM; CC50 (Homo sapiens [7]): 0.6 µM; IC50 (WIL2-NS): 0.8 µM; IC50 (ACHN): 8.7 µM; IC50 (CCRF-CEM): 0.5 µM; MIC (Trichophyton benhamiae): > 200 µM; IC50 (MT4): 1.3 µM; CC50 (Lymphoblastoid cell): 0.9 µM; MIC [5]: > 5 µM; MIC (Candida parapsilosis [8]): > 200 µM
